Among all 360,000 compounds or so, about 1,700 (0.47%) were called active. Only a selection was taken, and actives are over-represented in it overall. Values without a mark were called inactive.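 The calls were made as follows: active = inhibition above its plate's cutoff, the mean of tested wells on that plate plus 3 SD (cut at about 29% in these data); inactive = the rest.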
The molecules below were run against Melanocortin receptor 4 (Homo sapiens) (UniProt P32245) (assay: MC4R antagonists of cAMP signaling, primary screen, cell-based, TR-FRET, antagonist arm of biased-ligand search (AID 540295;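 also: 0% = Melanotan II alone and 100% = Melanotan II plus saturating MCL0020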)). Conditions: MC4R-expressing cells, MTII-stimulated cAMP, LANCE TR-FRET; at 6.5 µM; stronger effect = higher value.
Melanocortin receptor 4 (Homo sapiens), sequence (P32245 whole entry, looked up): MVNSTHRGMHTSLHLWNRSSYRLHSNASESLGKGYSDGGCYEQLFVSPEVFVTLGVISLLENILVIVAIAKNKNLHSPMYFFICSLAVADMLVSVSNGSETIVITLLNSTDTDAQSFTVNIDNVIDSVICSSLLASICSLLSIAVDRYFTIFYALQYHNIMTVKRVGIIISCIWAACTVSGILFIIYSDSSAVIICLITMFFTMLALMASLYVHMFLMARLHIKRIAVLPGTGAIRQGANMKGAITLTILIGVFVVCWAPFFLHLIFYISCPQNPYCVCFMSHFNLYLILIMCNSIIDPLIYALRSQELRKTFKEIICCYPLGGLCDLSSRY
Procedure, shortened: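 Material: human MC4R-expressing U2OS cells. Probe or stimulus: Melanotan II challenge. Dosing: 6.5 µM single dose. Times: 30-min compound, 1-h challenge, 1-h detection, room temperature. Technique: TR-FRET with Eu-cAMP and labeled anti-cAMP, 671 nm. Replication: singlicate.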

Row | SMILES | inhibition
1 | CCCCOC(=O)CNc1nnc(SCC(=O)OCC)[nH]c1=O | 60.6% (active)
2 | CCOCCCNC(=O)c1cc2c(=O)n3ccccc3nc2s1 | -4.33%
3 | O=C1c2ccccc2C(=O)N1CCc1nn[nH]n1 | 14.6%
4 | COCCCNC(=O)/C(C#N)=C/c1c(N2CCCCCC2)nc2ccccn2c1=O | 31% (active)
5 | COC(=O)/C(=C1\Oc2ccc(C(C)(C)C)cc2S1)C(F)(F)F | 13.2%
6 | Cc1oc2cc(Br)c(O)c(Br)c2c1C(=O)c1ccccc1 | 0.99%
7 | COc1ccccc1C(=O)NC(CCSC)C(=O)NNC(=O)c1csc(N2CCOCC2)n1 (centres undefined) | 14.9%
8 | CCN(CCCNC(=O)C1CCN(S(=O)(=O)c2cnc[nH]2)CC1)c1ccccc1 | 17.3%
9 | COc1cccc(OC)c1C(=O)Nc1c(C(=O)N2CCN(c3ccccn3)CC2)oc2ccccc12 | 36.6% (active)
10 | Cc1ccc(Cl)cc1-c1ccc(/C=N/n2cnnc2)o1 | -0.99%
11 | CCn1c2ccccc2c2cc(NC(=S)N3CCOCC3)ccc21 | -0.62%
12 | O=C(Oc1ccc(-c2nnco2)cc1)c1ccc(F)c(S(=O)(=O)N2CCOCC2)c1 | 16.3%
13 | COC(=O)[C@]1(CC(C)C)N[C@H](c2ccc(SC3CCCCC3)cc2)[C@@H]2C(=O)N(C)C(=O)[C@@H]21 | 4.32%
14 | COc1ccc(/C=C/C(=O)c2c(O)cc(OC)cc2OC)cc1 | -19.9%
15 | O=C(O)c1n[nH]nc1-c1ccccc1 | 3.02%
16 | CCOC(=O)C(C)n1cnc2sc(C)c(C)c2c1=O (centres undefined) | 31.2% (active)
17 | COC(=O)c1cc(NC(=O)c2cc(C(C)(C)C)nn2Cc2cccc(C)c2)ccc1N1CCOCC1 | 4.17%
18 | COc1ccc(Cc2cc(-c3ccc(F)cc3)n[nH]c2=O)cc1 | 9.23%
19 | CCc1nnc(NC(=O)[C@@H](NC(=O)c2cccc(C)c2)C(C)C)s1 | 2.22%
20 | CC(=O)C1(C)N(O)C(C)(C)C(c2cccs2)=[N+]1[O-] (centres undefined) | -4.35%
21 | Cc1ccc(C)c(NC(=O)CN(C)C(=O)COc2ccc3ccccc3c2)c1 | 2.76%
22 | O=S(=O)(c1ccc(SCc2ccc(Br)cc2)nc1)N1CCOCC1 | 5.21%
23 | Cc1nc2ccccc2c(=O)n1NC(=O)c1ccc(Cl)c([N+](=O)[O-])c1 | 49% (active)

Row | SMILES | inhibition
24 | Cc1cc(C)cc(NC(=S)NCCc2c[nH]c3ccccc23)c1 | 7.21%
25 | CCCC(NC(=O)c1ccccc1)c1nc2ccccc2n1Cc1ccc(C(=O)OC)o1 (centres undefined) | -3.45%
26 | CC/C(Cc1ccccc1)=N/NC(=O)CCn1nnc2ccccc21 | 9.16%
27 | COc1ccc(-c2ccc3c(c2)C2CC3CCN2CCC#N)cc1 (centres undefined) | 8.84%
28 | CC(NC(=O)COc1ccccc1)C(=O)NC1=NCCS1 (centres undefined) | 0.52%
29 | NC1=NC(=O)C(Cc2cccc(Cl)c2)S1 (centres undefined) | 6.88%
30 | O=C(N/C(=C\c1ccc(O)cc1)C(=O)N1CCCCC1)c1ccccc1 | 2.84%
31 | COc1ccc2sc(-c3ccc(S(C)(=O)=O)cc3)c(-c3ccc(C(N)=O)cc3)c2c1 | 35.3% (active)
32 | COc1ccc(NC(=O)C2Cc3c(-c4ccc5c(c4)OCO5)ccnc3O2)cn1 (centres undefined) | -23.9%
33 | COc1ccc(-c2ccc(CCC(=O)O)n2-c2ccc(O)cc2)cc1 | 1%
34 | COc1ccc(CCNC(=O)c2c(C)nn(-c3ccccc3)c2Cl)cc1 | 13.4%
35 | FC(F)Oc1ccccc1NC(=S)Nc1cccc(Cl)c1Cl | 0.43%
36 | COc1ccc(S(=O)(=O)N(C)CC(=O)NCCCN2CCOCC2)cc1Cl | 8.85%
37 | CC(=O)CSc1nc(CCc2ccccc2)c(C#N)c(=O)[nH]1 | 7.06%
38 | CNC(=O)C1CN(C(=O)c2cccc(S(=O)(=O)N3CCc4ccccc43)c2)c2ccccc2O1 (centres undefined) | 5.06%
39 | COc1ccccc1NC(=O)/C=C/C(N)=O | 21%
40 | COc1cc([N+](=O)[O-])ccc1NC(=O)COC(=O)CCOc1ccc(C)cc1 | 7.73%
41 | O=S(=O)(Cc1noc(-c2ccc(OC(F)(F)F)cc2)n1)c1ccc(F)cc1 | 4.42%
42 | O=C(Nc1ccccc1Cl)/C(Cl)=C(\Cl)S(=O)c1ccccc1 (centres undefined) | 34.9% (active)
43 | COc1ccc(-c2n[nH]c(C)c2-c2ccccc2OC)c(O)c1 | 29.1% (active)
44 | COc1ccc(-c2nc3n(c(=O)c2C#N)CCS3)c(OC)c1 | 30.9% (active)
45 | O=C(Nc1ccccc1C(=O)N1CCCCCC1)c1ccccc1Cl | 2.65%
46 | Cc1cc(=O)n2nc(N3CCCC(C(=O)N4CCN(C)CC4)C3)sc2n1 (centres undefined) | 0.44%

Row | SMILES | inhibition
47 | COc1ccc(/C=C(\C#N)C(=O)NCCCn2ccnc2)cc1 | 6.52%
48 | Cc1ccc(C)c(NC(CC(=O)c2ccccc2)C(=O)OCC(=O)c2cccs2)c1 (centres undefined) | -0.53%
49 | O=C(c1ccc2c(c1)C(=O)N(c1ccc(Cl)cc1)C2=O)N1CCN(c2ccccn2)CC1 | 7.23%
50 | c1ccc(-n2cccc2)c(N2CCCCC2)c1 | 4.15%
51 | Cc1ccc(C(C(=O)NCC2CCCO2)N(C(=O)c2snc(C(N)=O)c2N)c2ccc(C(C)C)cc2)o1 (centres undefined) | 29.1% (active)
52 | O=C(CSc1nc2ccccc2c(=O)[nH]1)Nc1nc(-c2ccc(Br)cc2)cs1 | 10%
53 | Cc1cc(C)c2nc(-c3cccnc3)cc(C(=O)Nc3ccc(S(=O)(=O)Nc4onc(C)c4C)cc3)c2c1 | 19.9%
54 | C=CC(=O)OCCOCCOCCOCCOC(=O)C=C | -0.74%
55 | CCc1nc2c(OCc3ccc(C(F)(F)F)cc3)cccn2c1N(C)C(=O)CC(C)C | 6.64%
56 | CCCC(C(=O)n1nc(C)cc1C)C(NS(=O)(=O)c1ccc(C)cc1)c1ccccc1 (centres undefined) | 34.4% (active)
57 | COc1ccc(CCNC(=O)COC(=O)c2ncc(Cl)c(Cl)c2Cl)cc1OC | 14.8%
58 | CC(=O)N(Cc1cccs1)C1CCOC(C)(C)C1 (centres undefined) | -3.32%
59 | O=C(O)C(=Cc1ccc([N+](=O)[O-])cc1)CCc1ccccc1 | -2.43%
60 | CC(CNc1ccc([N+](=O)[O-])c2cccnc12)Nc1c([N+](=O)[O-])cc(C(F)(F)F)cc1[N+](=O)[O-] (centres undefined) | 7.59%
61 | Cc1cccc(C(=O)N2CCCC(Nc3ccc(C(C)C)cc3)C2)n1 (centres undefined) | -4.44%
62 | O=C(Nc1nnc(Cc2ccccc2)s1)c1cnccn1 | 20.4%
63 | O=C(c1ccc2c(c1)N(Cc1ccc(F)cc1)C(=O)c1ccccc1S2(=O)=O)N1CCN(c2ccccn2)CC1 | 30.5% (active)
64 | C#Cc1cc(N2CCN(C(=O)c3ccoc3)CC2)n2nc(-c3cccc(Cl)c3)cc2n1 | 32.1% (active)
65 | CC(=O)Oc1ccc(-c2cccc(C(=O)N3CCCCC3)c2)cc1 | -4.05%
66 | C=CCn1c(SCC(=O)c2c(N)n(C)c(=O)n(C)c2=O)nc2sc(CC)cc2c1=O | 8.69%
67 | O=C(O)c1ccc2c(=O)n3c(nc2c1)/C(=C/c1ccc(Cl)c([N+](=O)[O-])c1)CC3 | 0.52%
68 | COC(=O)c1ccc(Sc2ccc(F)cc2)c(N)c1 | -11.2%
69 | COc1ccc(Nc2ncc(F)c(N3CCOCC3)n2)cc1 | -0.86%

Row | SMILES | inhibition
70 | [O-][n+]1onc2c1CCc1[nH]c(-c3ccccc3)nc1-2 | 2.02%
71 | O=[N+]([O-])c1ccc(Oc2ccc(F)cc2Br)c2ccncc12 | 2.28%
72 | O=C(O[C@@H]1[C@H](Cc2ccccc2)NS(=O)(=O)[C@H]2C[C@@H]3C=C[C@]12O3)c1ccccc1Br | 12%
73 | S=c1[nH]nc(-c2ccco2)n1/N=C/c1ccc(Br)s1 | -2.7%
74 | Cc1ccc(OCC(=O)Nc2ccc(N3CCN(C(=O)c4ccco4)CC3)cc2)c(C)c1 | 12.1%
75 | CCOC(=O)C(CC)Sc1ncnc2c1nnn2-c1ccc(F)cc1 (centres undefined) | 9.91%
76 | CN(C)CCN1CCN(c2cc(-c3cccc(Cl)c3)nc3ccnn23)CC1 | 3.3%
77 | CCN(CC)C(=O)C1CCCN(Cc2cccc(Cl)c2)C1 (centres undefined) | -1.5%
78 | CCOC(=O)C(C)n1cnc2scc(-c3ccc(C)c(C)c3)c2c1=O (centres undefined) | 1.47%
79 | COc1cc(S(=O)(=O)Nc2ncn[nH]2)ccc1Cl | 3.99%
80 | NC1=NC(=O)S/C1=C\c1ccc(O)cc1 | -45.1%
81 | O=S(=O)(NCc1ccco1)c1cnc(Cl)c(Cl)c1 | 44.9% (active)
82 | N#Cc1ccc(OCC(=O)Nc2nc(-c3ccccn3)cs2)cc1 | -1.39%
83 | CC(C)(C)OC(=O)N1CCC(NC(=O)c2[nH]cnc2C(=O)N[C@@H](Cc2ccccc2)C(=O)OCc2ccccc2)CC1 | 35.5% (active)
84 | O=C(OCC(=O)N1CCCCCC1)c1cnc(Cl)c(Cl)c1 | 30.5% (active)
85 | O=C1C(Cl)=C(Oc2ccccc2)C(=O)c2ccccc21 | 93.5% (active)
86 | O=C(CN1CCc2ccccc21)NC(c1ccccc1)c1ccccc1 | 1.1%
87 | Cc1nnc(N/N=C/c2ccccn2)[nH]c1=O | -1.07%
88 | COc1ccc(S(=O)(=O)NC(=O)C2(C)CCN2C(=O)c2ccccc2CCc2ccccc2)cc1 (centres undefined) | -3.11%
89 | CCOC(=O)C1(Cc2ccccc2C(F)(F)F)CCN(C(=O)c2cc(C)n(C)n2)CC1 | 5.76%
